Data from ChEMBL document CHEMBL1128437, “Derivatives of 17-phenyl-18,19,20-trinorprostaglandin F2 alpha isopropyl ester: potential antiglaucoma agents” (J Med Chem, 1995).
Several values for one entry are separate records, joined by “and”; a condition that tells them apart may be missing. Equal entries are not always repeated.

What was measured:
Felis catus [1] = species on record: Felis catus; test: The maximal difference in […] pupil diameter between treated and control eyes. The effect was tested in cats at a dose of 10.0 (ug/eye); format: functional
Outline: (§1)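 Trained female cats, 2–3 kg, were dosed unilaterally with one 20 µL topical drop of drug in 0.9% NaCl/0.5% polysorbate 80, with vehicle in the contralateral eye. Horizontal pupil diameter was measured with a millimetre ruler under constant 10 lux illumination before dosing and at 1, 3, 6 and 23 h. Reported as maximal treated–control difference or as area between curves, per animal.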

Felis catus [2] = species on record: Felis catus; test: The mean area between curves for pupil diameter between treated and control eyes. The effect was tested in cats at a dose of 1.0 (ug/eye); format: functional; outline: as §1
Felis catus [3] = species on record: Felis catus; test: The maximal difference in […] pupil diameter between treated and control eyes. The effect was tested in cats at a dose of 1.0 (ug/eye); format: functional; outline: as §1
Oryctolagus cuniculus [4] = species on record: Oryctolagus cuniculus; test: The mean area between curves for conjunctival hyperemia between treated and control eyes. The effect was tested in rabbit at a dose of 0.1 (ug/eye)
Oryctolagus cuniculus [5] = species on record: Oryctolagus cuniculus; test: The maximal difference in conjunctival hyperemia between treated and control eyes. The effect was tested in rabbit at a dose of 0.5 (ug/eye)
Oryctolagus cuniculus [6] = species on record: Oryctolagus cuniculus; test: The mean area between curves for conjunctival hyperemia between treated and control eyes. The effect was tested in rabbit at a dose of 0.5 (ug/eye)
Felis catus [7] = species on record: Felis catus; test: The mean ocular irritation in the treated eyes. An arbitrary scale of from 0 to 3 was used, 0 indicates absence of irritation and 3 complete closure of the lids. The effect was tested in cats at a dose of 1.0 (ug/eye); format: functional
Outline: (§2)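 Ocular irritation was scored in the treated eye of trained female cats, 2–3 kg. Drug was given as one topical 20 µL drop in 0.9% NaCl with 0.5% polysorbate 80. The contralateral eye got vehicle only.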

Felis catus [8] = species on record: Felis catus; test: The maximal difference in Intraocular Pressure (IOP) between treated and control eyes. The effect was tested in cats at a dose of 1.0 (ug/eye); format: functional
Outline: (§3)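 Domestic female cats, 2–3 kg, trained for IOP measurement. One eye received a topical drop (20 µL) of drug in 0.9% NaCl with 0.5% polysorbate 80; the other eye received vehicle. IOP was read by pneumatonometer under oxibuprocain local anaesthesia before dosing and at 1, 3, 6 and 23 h. The maximal treated-minus-control difference was taken. Area between curves is the treated-eye AUC minus control-eye AUC, per animal.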

Felis catus [9] = species on record: Felis catus; test: The mean area between curves for Intraocular Pressure (IOP) measured in treated and control eyes. The effect was tested in cats at a dose of 10.0 (ug/eye); format: functional; outline: as §3
Felis catus [10] = species on record: Felis catus; test: The mean ocular irritation in the treated eyes. An arbitrary scale of from 0 to 3 was used, 0 indicates absence of irritation and 3 complete closure of the lids. The effect was tested in cats at a dose of 10.0 (ug/eye); format: functional; outline: as §2
Felis catus [11] = species on record: Felis catus; test: The maximal difference in Intraocular Pressure (IOP) between treated and control eyes. The effect was tested in cats at a dose of 10.0 (ug/eye); format: functional; outline: as §3
Felis catus [12] = species on record: Felis catus; test: The mean area between curves for pupil diameter between treated and control eyes. The effect was tested in cats at a dose of 10.0 (ug/eye); format: functional; outline: as §1
Oryctolagus cuniculus [13] = species on record: Oryctolagus cuniculus; test: The maximal difference in conjunctival hyperemia between treated and control eyes. The effect was tested in rabbit at a dose of 0.1 (ug/eye)
Felis catus [14] = species on record: Felis catus; test: The mean area between curves for Intraocular Pressure (IOP) measured in treated and control eyes. The effect was tested in cats at a dose of 1.0 (ug/eye); format: functional; outline: as §3
Felis catus [15] = species on record: Felis catus; test: Concentration giving half-maximal contraction of the cat iris sphincter muscle was determined in vitro; format: functional
Outline: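 Compounds were tested as hydrolysed free acids on isolated cat iris sphincter in organ baths. Bath solution was bicarbonate physiological saline with glucose plus indomethacin 2.8 × 10⁻⁶ M, atropine 10⁻⁷ M and propranolol 10⁻⁶ M. Resting tension was 150 mg, with at least 30 min equilibration. Cumulative dosing was at 5–10 min intervals. Isometric contraction was normalised to each tissue's maximum, averaged over four preparations, and fitted with a Hill equation for EC50.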

Felis catus [16] = species on record: Felis catus; test: The maximal difference in […] pupil diameter between treated and control eyes. The effect was tested in cats at a dose of 3.0 (ug/eye); format: functional; outline: as §1
Felis catus [17] = species on record: Felis catus; test: The mean ocular irritation in the treated eyes. An arbitrary scale of from 0 to 3 was used, 0 indicates absence of irritation and 3 complete closure of the lids. The effect was tested in cats at a dose of 3.0 (ug/eye); format: functional; outline: as §2
Felis catus [18] = species on record: Felis catus; test: The maximal difference in Intraocular Pressure (IOP) between treated and control eyes. The effect was tested in cats at a dose of 3.0 (ug/eye); format: functional; outline: as §3
Felis catus [19] = species on record: Felis catus; test: The mean area between curves for Intraocular Pressure (IOP) measured in treated and control eyes. The effect was tested in cats at a dose of 3.0 (ug/eye); format: functional; outline: as §3
Felis catus [20] = species on record: Felis catus; test: The mean area between curves for pupil diameter between treated and control eyes. The effect was tested in cats at a dose of 3.0 (ug/eye); format: functional; outline: as §1
Monkey [21] = test: The mean area between curves for Intraocular Pressure (IOP) measured in treated and control eyes. The effect was tested in monkey at a dose of 3.0 (ug/eye); format: functional, Cercopithecidae
Outline: (§4)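 Cynomolgus monkeys trained for IOP measurement were sedated with ketamine (2–3 mg/kg) for transport and seated in restraint chairs under oxibuprocain local anaesthesia. One eye received a 10 µL drop of drug in 0.9% NaCl/0.5% polysorbate 80; the fellow eye received vehicle. IOP was read by pneumatonometer calibrated for monkey eyes before dosing and at 1, 2, 4 and 6 h. Matched-pair t test, n = 6.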

Monkey [22] = test: The maximal difference in Intraocular Pressure (IOP) measured in treated and control eyes. The effect was tested in monkey at a dose of 3.0 (ug/eye); format: functional, Cercopithecidae; outline: as §4

| SMILES | P ABC (Felis catus [2]) | Pmax (Felis catus [3]) | Hmax (Oryctolagus cuniculus [5]) | H ABC (Oryctolagus cuniculus [6]) | Irritation (Felis catus [7]) | Imax (Felis catus [8]) | I ABC (Felis catus [14]) | EC50 (Felis catus [15]; Felis catus, Sphincter muscle) | I ABC (Monkey [21]) | Imax (Monkey [22]) | also measured |
| --- | --- | --- | --- | --- | --- | --- | --- | --- | --- | --- | --- |
| CC(C)OC(=O)CCC/C=C\C[C@@H]1[C@@H](/C=C/[C@@H](O)CCc2ccc(Br)cc2)[C@H](O)C[C@@H]1O | -18.1 | < -1.5 mm | <0.5 | 1.2 | 0 arbitrary units | 0.3 mmHg | 3.4 | – | – | – | Pmax (Felis catus [1]): < -6 mm; H ABC (Oryctolagus cuniculus [4]): <2.2; I ABC (Felis catus [9]): <-25; Irritation (Felis catus [10]): 0.3 arbitrary units; Imax (Felis catus [11]): <-3 mmHg; P ABC (Felis catus [12]): -80; Hmax (Oryctolagus cuniculus [13]): <1.1 |
| Cc1ccc(CCC(O)/C=C/[C@@H]2[C@@H](C/C=C\CCCC(=O)O)[C@@H](O)C[C@H]2O)cc1 (stereo partly drawn) | – | – | – | – | – | – | – | 0.04 µM | – | – | – |
| CC(C)OC(=O)CCC/C=C\C[C@@H]1[C@@H](/C=C/[C@@H](O)CCc2cccc(-c3cccs3)c2)[C@H](O)C[C@@H]1O | -9.2 | < -1.5 mm | <0.9 | <2.6 | 0.1 arbitrary units | <-3 mmHg | <-40 | – | – | – | Pmax (Felis catus [16]): < -3.5 mm; Irritation (Felis catus [17]): 0.3 arbitrary units; Imax (Felis catus [18]): -1.2 mmHg; I ABC (Felis catus [19]): -10.3; P ABC (Felis catus [20]): <-28 |
| CCCCC[C@H](O)/C=C/[C@@H]1[C@@H](C/C=C\CCCC(=O)O)[C@@H](O)C[C@H]1O [DINOPROST] | – | – | – | – | – | – | – | 0.0067 µM | – | – | – |
| CC(C)OC(=O)CCC/C=C\C[C@@H]1[C@@H](/C=C/[C@H](O)CCc2ccc(-c3ccccc3)cc2)[C@H](O)C[C@@H]1O | 1.8 | 0.5 mm | <0.5 | 0.7 | – | <-1 mmHg | -8.3 | – | – | – | Pmax (Felis catus [1]): < -0.8 mm; I ABC (Felis catus [9]): -2; Imax (Felis catus [11]): -0.3 mmHg; P ABC (Felis catus [12]): -3.8 |
| O=C(O)CCC/C=C\C[C@@H]1[C@@H](/C=C/C(O)CCc2ccccc2)[C@H](O)C[C@@H]1O (stereo partly drawn) | – | – | – | – | – | – | – | 0.00071 µM | – | – | – |
| CC(C)OC(=O)CCC/C=C\C[C@@H]1[C@@H](/C=C/[C@@H](O)CCc2ccc(-c3cccs3)cc2)[C@H](O)C[C@@H]1O | -2.2 | < -0.9 mm | 0.3 | 0 | 0.4 arbitrary units | <-4.2 mmHg | -84 | – | 6.5 | <1.5 mmHg | – |
| CC(C)OC(=O)CCC/C=C\C[C@@H]1[C@@H](/C=C/[C@@H](O)CCc2cccc(Br)c2)[C@H](O)C[C@@H]1O | <-99 | < 6.3 mm | <1.5 | 4.8 | 0.2 arbitrary units | -1 mmHg | -12.9 | – | -6.5 | -2 mmHg | Pmax (Felis catus [1]): < -6.7 mm; Pmax (Felis catus [16]): < -6.8 mm; Irritation (Felis catus [17]): 0.3 arbitrary units; Imax (Felis catus [18]): -2.7 mmHg; I ABC (Felis catus [19]): -42.5; I ABC (Felis catus [9]): <-49; Irritation (Felis catus [10]): 0.2 arbitrary units; Imax (Felis catus [11]): <-3.3 mmHg; P ABC (Felis catus [12]): <-138; P ABC (Felis catus [20]): <-125 |
| O=C(O)CCC/C=C\C[C@@H]1[C@@H](/C=C/[C@H](O)CCc2ccc(Br)cc2)[C@H](O)C[C@@H]1O | – | – | – | – | – | – | – | 2.1 µM | – | – | – |
| Cc1cccc(CCC(O)/C=C/[C@@H]2[C@@H](C/C=C\CCCC(=O)O)[C@@H](O)C[C@H]2O)c1 (stereo partly drawn) | – | – | – | – | – | – | – | 0.0043 µM | – | – | – |
| O=C(O)CCC/C=C\C[C@@H]1[C@@H](/C=C/C(O)CCc2cccc(Br)c2)[C@H](O)C[C@@H]1O (stereo partly drawn) | – | – | – | – | – | – | – | – | – | – | EC50 (Felis catus [15]): 0.033 µM and 0.0049 µM |
| O=C(O)CCC/C=C\C[C@@H]1[C@@H](/C=C/[C@@H](O)CCc2ccc(Br)cc2)[C@H](O)C[C@@H]1O | – | – | – | – | – | – | – | 0.035 µM | – | – | – |
| CC(=O)c1cccc(CC[C@H](O)/C=C/[C@@H]2[C@@H](C/C=C\CCCC(=O)OC(C)C)[C@@H](O)C[C@H]2O)c1 | <-30 | < -1.8 mm | -0.1 | 0 | 1.3 arbitrary units | 0.7 mmHg | 7.1 | – | <-12.3 | <-2.8 mmHg | – |
| CC(C)OC(=O)CCC/C=C\C[C@@H]1[C@@H](/C=C/[C@H](O)CCc2cccc(Br)c2)[C@H](O)C[C@@H]1O | <-50.3 | < -3.8 mm | <1.2 | <2 | 0 arbitrary units | <1.2 mmHg | 0.2 | – | -6 | -1.4 mmHg | Pmax (Felis catus [16]): < -5.3 mm; Irritation (Felis catus [17]): 0 arbitrary units; Imax (Felis catus [18]): -2 mmHg; I ABC (Felis catus [19]): -6.2; P ABC (Felis catus [20]): <-71 |
| CC(=O)c1ccc(CC[C@H](O)/C=C/[C@@H]2[C@@H](C/C=C\CCCC(=O)OC(C)C)[C@@H](O)C[C@H]2O)cc1 | 1.4 | 0.2 mm | -0.2 | -0.5 | 0 arbitrary units | -0.3 mmHg | -4.3 | – | <-10 | <-2.3 mmHg | – |
